Test results from ChEMBL document CHEMBL1143703, “Linear TMC-95-based proteasome inhibitors” (J Med Chem, 2007).
Active and inactive are the calls of the source. The rule behind the calls is not given here. Residues, ends and D or L forms follow the SMILES beside them. *: point of attachment. Boc = CC(C)(C)OC(=O)*; NHBn = c1ccc(CN*)cc1; NHPh = c1ccc(N*)cc1; Bn = c1ccc(C*)cc1

Legend:
[1] = Inhibition of chymotrypsin-like activity of rabbit reticulocyte 20S proteasome; parameters: species or system Oryctolagus cuniculus
[2] = Inhibition of trypsin-like activity of rabbit reticulocyte 20S proteasome; parameters: species or system Oryctolagus cuniculus
In short: (§1)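 Trypsin-like site: proteasome exposed to 0.1-100 µM compound, fluorogenic substrate hydrolysis read 1 h at 37 °C in pH 7.5 20 mM Tris, 1 mM DTT, 10% glycerol without SDS; 3% DMSO final. Initial rates relative to untreated control: >100% expressed as activation factor, <100% as inhibition; Ki via Vi/V0 = 1/(1+[I]/Ki(app)) or IC50 = Ki(1+[S]/Km).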

[3] = Stability in RPMI medium in presence of 20% fetal calf serum; format: ADME; details: cattle, RPMI medium with 20% fetal calf serum
In short: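 Compound incubated up to 2 days at 37 °C in RPMI with 20% fetal calf serum. Stopped with ethanol, centrifuged at 4 °C, supernatant analysed by RP-HPLC. Half-life from linear least-squares fit of log[I] versus time, at least five points.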

[4] = Inhibition of post acid activity of rabbit reticulocyte 20S proteasome; parameters: species or system Oryctolagus cuniculus
Oryctolagus cuniculus [5] = species: Oryctolagus cuniculus; experiment: Activation of trypsin-like activity of rabbit reticulocyte 20S proteasome relative to control; in short: as §1
Oryctolagus cuniculus [6] = species: Oryctolagus cuniculus; experiment: Activation of chymotrypsin-like activity of rabbit reticulocyte 20S proteasome relative to control
Oryctolagus cuniculus [7] = species: Oryctolagus cuniculus; experiment: Inhibition of post acid activity of rabbit reticulocyte 20S proteasome at 100 uM
Oryctolagus cuniculus [8] = species: Oryctolagus cuniculus; experiment: Inhibition of chymotrypsin-like activity of rabbit reticulocyte 20S proteasome at 100 uM
Oryctolagus cuniculus [9] = species: Oryctolagus cuniculus; experiment: Inhibition of trypsin-like activity of rabbit reticulocyte 20S proteasome at 100 uM; in short: as §1
HepG2 = experiment: Growth inhibition of human HepG2 cells at 50 uM after 48 hrs by MTT assay; format: functional, cell-based
In short: (§2)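 5 × 10^3 cells grown in triplicate 48 h with or without 50 µM inhibitor. Media: DMEM for HeLa and T-47D; MEM for HEK-293, HuH7 and Hep G2; McCoy for HCT-116; each with 10% FBS, 5% CO2. Survival read by MTT metabolism at 37 °C, relative to DMSO-only control.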

HEK293 = experiment: Cytotoxicity against human HEK293 cells at 50 uM after 48 hrs by MTT assay; format: functional, cell-based; in short: as §2
HeLa [10] = experiment: Cytotoxicity against human HeLa cells by MTT assay; format: functional, cell-based
HeLa [11] = experiment: Cytotoxicity against human HeLa cells at 50 uM after 48 hrs by MTT assay; format: functional, cell-based; in short: as §2
HCT-116 = experiment: Growth inhibition of human HCT116 cells at 50 uM after 48 hrs by MTT assay; format: functional, cell-based; in short: as §2
T47D = experiment: Growth inhibition of human T47D cells at 50 uM after 48 hrs by MTT assay; format: functional, cell-based; in short: as §2
Huh-7 = experiment: Growth inhibition of human HuH7 cells at 50 uM after 48 hrs by MTT assay; format: functional, cell-based; in short: as §2

Row | SMILES | Ki [1] | Ki [2] | Ki [4] | Fold change (Oryctolagus cuniculus [5]) | Fold change (Oryctolagus cuniculus [6]) | inhibition (Oryctolagus cuniculus [7]) | inhibition (Oryctolagus cuniculus [9]) | also measured
1 | C[C@H](NC(=O)[C@H](Cc1ccc(OCc2ccccc2)c(I)c1)NC(=O)OC(C)(C)C)C(=O)N[C@@H](Cc1c[nH]c2c(Br)cccc12)C(=O)O | 1.6 µM | 3 µM | 2.8 µM | – | – | – | – | half-life [3]: 37 h
2 | C[C@H](NC(=O)[C@H](Cc1ccc(OCc2ccccc2)cc1)NC(=O)OC(C)(C)C)C(=O)N[C@@H](Cc1c[nH]c2ccccc12)C(=O)Nc1ccccc1 (Boc-Tyr(Bn)-Ala-Trp-NHPh) | – | – | > 100 µM | 1.6 | 1.4 | < 20% | – | –
3 | CCOC(=O)[C@H](Cc1c[nH]c2c(Br)cccc12)NC(=O)[C@H](CC(C)C)NC(=O)[C@H](Cc1ccc(OCc2ccccc2)c(I)c1)NC(=O)OC(C)(C)C | > 100 µM | > 100 µM | > 100 µM | – | – | < 20% | < 20% | inhibition (Oryctolagus cuniculus [8]): < 20%
4 | CC(C)(C)OC(=O)NCCCC[C@H](NC(=O)[C@H](Cc1ccc(OCc2ccccc2)cc1)NC(=O)OC(C)(C)C)C(=O)N[C@@H](Cc1c[nH]c2ccccc12)C(=O)NCc1ccccc1 (Boc-Tyr(Bn)-Lys(Boc)-Trp-NHBn) | – | – | > 100 µM | 1.8 | 1.3 | < 20% | – | –
5 | C[C@H](NC(=O)[C@H](Cc1ccc(OCc2ccccc2)cc1)NC(=O)OC(C)(C)C)C(=O)N[C@@H](Cc1c[nH]c2ccccc12)C(=O)NCCCCNC(=O)OC(C)(C)C | – | – | > 100 µM | 3.2 | 1.5 | < 20% | – | –
6 | CCOC(=O)[C@H](Cc1c[nH]c2c(Br)cccc12)NC(=O)[C@H](CC(C)C)NC(=O)[C@H](Cc1ccc(OC)c(I)c1)NC(=O)OC(C)(C)C | > 100 µM | > 100 µM | > 100 µM | – | – | – | < 20% | inhibition (Oryctolagus cuniculus [8]): < 20%
7 | CC(C)(C)OC(=O)N[C@@H](Cc1ccc(OCc2ccccc2)cc1)C(=O)N[C@@H](CC(N)=O)C(=O)N[C@@H](Cc1c[nH]c2ccccc12)C(=O)Nc1ccccc1 (Boc-Tyr(Bn)-Asn-Trp-NHPh) | – | – | > 100 µM | 1.6 | 1.5 | < 20% | – | –
8 | CC(C)(C)OC(=O)N[C@@H](Cc1ccc(OCc2ccccc2)cc1)C(=O)N[C@@H](CC(N)=O)C(=O)N[C@@H](Cc1c[nH]c2ccccc12)C(=O)NCc1ccccc1 (Boc-Tyr(Bn)-Asn-Trp-NHBn) | 59.3 µM | – | 84.2 µM | 2.2 | – | – | – | half-life [3]: 6.5 h
9 | CC(C)(C)OC(=O)N[C@@H](Cc1ccc(OCc2ccccc2)cc1)C(=O)N[C@@H](CC(N)=O)C(=O)N[C@@H](Cc1c[nH]c2ccccc12)C(=O)Nc1ccc(O)cc1 | > 100 µM | > 100 µM | 23.4 µM | – | – | – | < 20% | –
10 | COC(=O)[C@@H]1Cc2c[nH]c3c(cccc23)-c2ccc(cc2OC)C[C@H](NC(=O)OC(C)(C)C)C(=O)N[C@@H](C)C(=O)N1 | > 100 µM | > 100 µM | 37.1 µM | – | – | < 20% | < 20% | inhibition (Oryctolagus cuniculus [8]): < 20%
11 | C[C@H](NC(=O)[C@H](Cc1ccc(OCc2ccccc2)cc1)NC(=O)OC(C)(C)C)C(=O)N[C@@H](Cc1c[nH]c2ccccc12)C(=O)Nc1ccc(O)cc1 | 65.7 µM | > 100 µM | 1 µM | – | – | – | < 20% | Activity (HepG2): inactive; Activity (HEK293): Active; IC50 (HeLa [10]): 15 µM; Activity (HeLa [11]): Active; Activity (HCT-116): Active; Activity (T47D): Active; Activity (Huh-7): Active
12 | CC(C)(C)OC(=O)NCCCCNC(=O)[C@H](Cc1c[nH]c2ccccc12)NC(=O)[C@H](CC(N)=O)NC(=O)[C@H](Cc1ccc(OCc2ccccc2)cc1)NC(=O)OC(C)(C)C | – | – | > 100 µM | 2.2 | 1.6 | < 20% | – | –
13 | COC(=O)[C@H](Cc1c[nH]c2c(Br)cccc12)NC(=O)[C@H](C)NC(=O)[C@H](Cc1ccc(OC)c(I)c1)NC(=O)OC(C)(C)C | 59.3 µM | > 100 µM | 74 µM | – | – | – | < 20% | –
14 | COC(=O)[C@H](Cc1c[nH]c2c(Br)cccc12)NC(=O)[C@H](C)NC(=O)[C@H](Cc1ccc(OCc2ccccc2)c(I)c1)NC(=O)OC(C)(C)C | > 100 µM | > 100 µM | 96.4 µM | – | – | – | < 20% | inhibition (Oryctolagus cuniculus [8]): < 20%
15 | COC(=O)[C@H](Cc1c[nH]c2c(Br)cccc12)NC(=O)[C@H](CC(N)=O)NC(=O)[C@H](Cc1ccc(OCc2ccccc2)c(I)c1)NC(=O)OC(C)(C)C | 14.1 µM | > 100 µM | 55.4 µM | – | – | – | < 20% | –
16 | CC(C)C[C@H](NC(=O)[C@H](Cc1ccc(OCc2ccccc2)cc1)NC(=O)OC(C)(C)C)C(=O)N[C@@H](Cc1c[nH]c2ccccc12)C(=O)NCc1ccccc1 (Boc-Tyr(Bn)-Leu-Trp-NHBn) | – | – | > 100 µM | 1.9 | 1.3 | < 20% | – | –
17 | CC(C)(C)OC(=O)NCCCCNC(=O)[C@H](Cc1c[nH]c2ccccc12)NC(=O)[C@H](CCCCNC(=O)OC(C)(C)C)NC(=O)[C@H](Cc1ccc(OCc2ccccc2)cc1)NC(=O)OC(C)(C)C | – | – | > 100 µM | 1.9 | 1.6 | < 20% | – | –
18 | CNC(=O)[C@H](Cc1c[nH]c2c(Br)cccc12)NC(=O)[C@H](C)NC(=O)[C@H](Cc1ccc(OCc2ccccc2)c(I)c1)NC(=O)OC(C)(C)C | 59.3 µM | > 100 µM | 30.2 µM | – | – | – | < 20% | –
19 | CC(C)(C)OC(=O)N[C@@H](Cc1ccc(OCc2ccccc2)cc1)C(=O)N[C@@H](CCCN(C(=N)NC(=O)OCc1ccccc1)C(=O)OCc1ccccc1)C(=O)N[C@@H](Cc1c[nH]c2ccccc12)C(=O)Nc1ccc(O)cc1 | > 100 µM | > 100 µM | > 100 µM | – | – | < 20% | < 20% | inhibition (Oryctolagus cuniculus [8]): < 20%
